Measurements as given in article PMC2745822 (The Journal of pharmacology and experimental therapeutics, 2008).

Assays:
[1] = biological target: T1, rM4 receptor (Rattus norvegicus, UniProt P08485); experiment: [3H]NMS equilibrium radioligand binding, membranes from rM4-expressing CHO cells
T1 sequence (P08485 1-478): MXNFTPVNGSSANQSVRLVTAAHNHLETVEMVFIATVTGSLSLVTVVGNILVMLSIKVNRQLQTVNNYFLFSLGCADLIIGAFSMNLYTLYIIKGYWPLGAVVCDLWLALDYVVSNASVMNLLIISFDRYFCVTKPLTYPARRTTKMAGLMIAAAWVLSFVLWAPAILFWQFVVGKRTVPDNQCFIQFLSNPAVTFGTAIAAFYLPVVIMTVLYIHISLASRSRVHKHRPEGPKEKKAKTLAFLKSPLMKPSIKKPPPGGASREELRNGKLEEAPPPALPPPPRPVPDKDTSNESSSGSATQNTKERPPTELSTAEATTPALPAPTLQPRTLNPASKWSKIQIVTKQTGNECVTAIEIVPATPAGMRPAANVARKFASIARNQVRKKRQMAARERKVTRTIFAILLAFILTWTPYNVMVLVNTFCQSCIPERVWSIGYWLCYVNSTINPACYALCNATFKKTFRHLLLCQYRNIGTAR

[2] = biological target: M3 mAChR (Homo sapiens, UniProt P20309); experiment: Calcium mobilization selectivity assay, CHO K1 cells expressing M3; assay type: cell-based; settings: 30 µM compound
Procedure, shortened: (§1)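 CHO K1 cells stably expressing rat M1 or human M3 or M5, coupled through endogenous Gq. Seeded 50,000 cells/well and held overnight in antibiotic-free medium at 37°C/5% CO2. Loaded with 2 µM Fluo-4 AM for 45 min at 37°C in HBSS/20 mM HEPES/2.5 mM probenecid, pH 7.4. […] Three independent experiments.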

[3] = biological target: T2, M5 mAChR (Homo sapiens, UniProt P08912); experiment: Calcium mobilization selectivity assay, CHO K1 cells expressing M5; assay type: cell-based; settings: 30 µM compound
T2 sequence (P08912 1-532): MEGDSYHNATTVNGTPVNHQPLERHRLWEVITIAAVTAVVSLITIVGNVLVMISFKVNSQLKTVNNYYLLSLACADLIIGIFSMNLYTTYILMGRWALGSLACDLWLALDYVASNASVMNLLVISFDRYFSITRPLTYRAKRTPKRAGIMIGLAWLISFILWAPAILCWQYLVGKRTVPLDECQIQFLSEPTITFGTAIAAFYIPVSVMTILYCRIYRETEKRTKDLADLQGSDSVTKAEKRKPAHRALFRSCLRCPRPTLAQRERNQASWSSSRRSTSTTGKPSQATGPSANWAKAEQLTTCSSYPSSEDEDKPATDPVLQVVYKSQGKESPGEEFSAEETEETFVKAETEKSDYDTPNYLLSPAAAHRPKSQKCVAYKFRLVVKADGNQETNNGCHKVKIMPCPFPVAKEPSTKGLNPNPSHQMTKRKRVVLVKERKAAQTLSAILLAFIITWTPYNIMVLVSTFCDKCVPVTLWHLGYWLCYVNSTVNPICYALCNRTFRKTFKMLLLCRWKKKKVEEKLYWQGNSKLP
Procedure, shortened: as §1

[4] = test system: panel of 68 discrete GPCRs, ion channels, transporters, and enzymes; experiment: MDS Pharma LeadProfiling Screen radioligand binding panel; settings: 10 µM; for VU0152099 with the single exception of GABAA receptors
[5] = test system: GABAA receptors; experiment: MDS Pharma LeadProfiling Screen, flunitrazepam binding; settings: 10 µM
[6] = test system: panel of 16 GPCRs; experiment: Millipore GPCR Profiler functional panel; assay type: cell-based
Procedure, shortened: (§2)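 Outsourced functional screening paradigm covering 16 GPCRs, chosen as family A subtypes among the closest relatives of mAChRs. Test compound was assessed for agonist, antagonist and allosteric potentiator activity by its effect on full concentration-response curves of each receptor's agonist.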

[7] = biological target: T3, human M4 (Homo sapiens, UniProt P08173); experiment: Millipore GPCR Profiler functional screen, human M4; assay type: cell-based; settings: full agonist CRC
T3 sequence (P08173 1-479): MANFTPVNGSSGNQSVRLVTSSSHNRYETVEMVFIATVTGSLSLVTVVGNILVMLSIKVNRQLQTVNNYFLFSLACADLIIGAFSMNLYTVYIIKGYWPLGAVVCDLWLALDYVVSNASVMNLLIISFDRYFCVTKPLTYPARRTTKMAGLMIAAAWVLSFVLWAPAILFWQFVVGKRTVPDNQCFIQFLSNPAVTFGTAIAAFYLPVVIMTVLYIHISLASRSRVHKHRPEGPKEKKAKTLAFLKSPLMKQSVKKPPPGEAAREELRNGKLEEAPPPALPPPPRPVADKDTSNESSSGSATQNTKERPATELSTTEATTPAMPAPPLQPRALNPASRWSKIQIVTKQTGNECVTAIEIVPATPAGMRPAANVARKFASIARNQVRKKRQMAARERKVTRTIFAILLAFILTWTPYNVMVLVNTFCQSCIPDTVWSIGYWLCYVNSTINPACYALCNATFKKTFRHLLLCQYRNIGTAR
Procedure, shortened: as §2

[8] = biological target: serotonin 2B receptor (Homo sapiens, UniProt P41595); experiment: Millipore GPCR Profiler functional screen, serotonin 2B receptor; assay type: cell-based; settings: full agonist CRC
Procedure, shortened: as §2

[9] = log P; assay type: physicochemical
[10] = Formulation into homogeneous dosing solution; assay type: physicochemical; settings: vehicles acceptable for in vivo studies
Procedure, shortened: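 Test compound was jet-milled to uniform nanoparticles before vehicle formulation. It was then dissolved at 56.6 mg/ml in 10% Tween 80 in double-deionized water, with pH adjusted to about 7.0 using 1 N NaOH. The mixture was sonicated until a uniform homogeneous solution formed, for intraperitoneal dosing.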

[11] = Brain and plasma exposure pharmacokinetic profiling; assay type: in vivo, rat; settings: male rats, 56.6 mg/kg i.p.; mean ± S.E.M., n = 3
Procedure, shortened: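 Male Sprague-Dawley rats (225–250 g), fasted overnight. Test compound dissolved at 56.6 mg/ml in 10% Tween 80/water, pH ~7.0 (1 N NaOH), sonicated, and given at 56.6 mg/kg i.p. Brain and trunk plasma taken at 0.5, 1, 2 and 4 h, three rats per time point. Brain homogenized in acetonitrile/methanol and plasma precipitated with acidified acetonitrile, both with internal standard. Analyzed by positive-ESI LC-MS-MS, linear 50 ng/ml–100 µg/ml. AUC0-∞ by trapezoidal method.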

[12] = test system: amphetamine-induced hyperlocomotion in rats; experiment: Amphetamine-induced hyperlocomotion; assay type: in vivo, rat; settings: 56.6 mg/kg i.p., 30-min pretreatment; 1 mg/kg s.c. amphetamine; 60 min

Chain of serotonin 2B receptor (P41595 whole entry): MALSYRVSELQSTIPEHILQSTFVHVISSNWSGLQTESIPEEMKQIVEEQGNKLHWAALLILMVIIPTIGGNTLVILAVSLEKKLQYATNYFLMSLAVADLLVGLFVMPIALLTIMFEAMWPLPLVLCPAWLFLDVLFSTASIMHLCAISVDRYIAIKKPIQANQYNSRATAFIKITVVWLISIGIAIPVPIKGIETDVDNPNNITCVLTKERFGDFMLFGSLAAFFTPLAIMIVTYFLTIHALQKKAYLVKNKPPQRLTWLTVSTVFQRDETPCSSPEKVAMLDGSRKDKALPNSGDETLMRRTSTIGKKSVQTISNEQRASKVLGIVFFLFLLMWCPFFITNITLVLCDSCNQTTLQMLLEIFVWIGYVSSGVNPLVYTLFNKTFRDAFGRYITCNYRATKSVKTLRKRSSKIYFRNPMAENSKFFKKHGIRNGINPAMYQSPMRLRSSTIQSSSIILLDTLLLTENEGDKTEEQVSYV
Chain of M3 mAChR (P20309 whole entry): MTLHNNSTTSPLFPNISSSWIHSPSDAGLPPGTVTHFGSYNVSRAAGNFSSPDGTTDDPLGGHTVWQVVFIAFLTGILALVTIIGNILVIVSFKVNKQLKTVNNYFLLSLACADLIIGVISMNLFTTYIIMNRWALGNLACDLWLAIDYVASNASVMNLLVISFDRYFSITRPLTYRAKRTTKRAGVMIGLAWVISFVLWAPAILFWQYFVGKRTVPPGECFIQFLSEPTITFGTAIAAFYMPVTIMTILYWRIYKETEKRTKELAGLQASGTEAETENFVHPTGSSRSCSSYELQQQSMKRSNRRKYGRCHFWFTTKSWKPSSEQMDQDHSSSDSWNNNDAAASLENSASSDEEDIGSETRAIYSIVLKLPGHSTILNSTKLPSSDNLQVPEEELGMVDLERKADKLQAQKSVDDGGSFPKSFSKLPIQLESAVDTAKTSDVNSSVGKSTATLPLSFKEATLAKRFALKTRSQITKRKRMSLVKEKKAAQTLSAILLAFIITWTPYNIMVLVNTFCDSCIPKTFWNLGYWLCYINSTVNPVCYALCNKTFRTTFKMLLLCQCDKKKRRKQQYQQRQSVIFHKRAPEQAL

## Cc1cc(C)c2c(N)c(C(=O)NCc3ccc4c(c3)OCO4)sc2n1 [VU0152099, 3-amino-N-(benzo[d][1,3]dioxol-5-ylmethyl)-4,6-dimethylthieno[2,3-b]pyridine carboxamide]
[1]; 0.1 nM [3H]NMS, concentrations up to 30 µM
  displacement of [3H]NMS: neither M4 PAM displaced
[1]; 10 µM compound
  leftward shift in the potency of ACh to displace [3H]NMS: 25 fold
[2]
  shift in the ACh CRC at M3: No shift in the ACh CRC was observed
[3]
  shift in the ACh CRC at M5: No shift in the ACh CRC was observed
[4]
  displacement of binding, all targets tested: less than 50%
[5]
  displacement of flunitrazepam binding: 51%
[6]; data not shown
  agonist activity, compound alone: no agonist activity at any receptor studied
[6]; full agonist CRCs
  allosteric potentiator activity at the other GPCR subtypes: had no allosteric potentiator activity at any of the other GPCR subtypes tested
[7]
  potentiation of ACh-induced activation of human M4: induced a robust potentiation of ACh-induced activation of human M4
[8]
  antagonist activity at serotonin 2B receptor: weak antagonist activity at serotonin 2B receptor
[9]
  log P: 3.65
[10]
  formulation into homogeneous dosing solution: afforded homogeneous dosing solutions in multiple vehicles acceptable for in vivo studies
[11]
  AUC brain / AUC plasma: 0.39 ± 0.01
  Mean AUC (0-∞) brain: 4751.80 ± 666.17 ng·h/g
  Mean AUC(0-∞) plasma: 11928.00 ± 1472.36 ng·h/mL
  t1/2 brain: 1.25 ± 0.023 h
  t1/2 plasma: 1.66 ± 0.39 h
[12]
  effect on amphetamine-induced hyperlocomotion: produced robust decreases in amphetamine-induced hyperlocomotion
